Activity calls are given as the source filed them.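 Rule for the calls, unless noted: active = inhibition of the reporter signal at or above 50%; inactive = inhibition below 50%.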
Assays:
[1] = inhibitors of TNFa-induced NFkB p65 translocation, primary screen, imaging, HUVEC, MLSMR starter and 10KST1 sets (AID 438;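 active = inhibition above 20% together with a positive visual image hit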;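 note: compound added about 3h40 before a 20 min TNFalpha stimulation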;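 for inhibition: signal is the nuclear over cytoplasmic p65 intensity ratio per well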); details: HUVEC TNFa-induced p65 nuclear translocation; cell count: measured here: nuclei count (cytotoxicity indicator), at 2.08 µM; inhibition: at 2 µM, stronger effect = higher value, 0% TNFa-plus-vehicle, 100% no-TNFa wells
[2] = reduction of polyQ htt aggregates in cells – imaging, exon1htt(103Q)mCFP cells, high-content imaging, primary screen (AID 483;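 active = visual image review flags a hit and inhibition of aggregation exceeds 20%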;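 note: compound exposure lasted 3 days before fixation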;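 for nuclei count: percent of the per-plate median nuclei count of sample wells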); details: exon1htt(103Q)mCFP cell line, aggregate imaging, at 2 µM; inhibition of aggregation: stronger effect = higher value; nuclei count: measured here: cell count, toxicity
[3] = endothelial E-selectin expression blockers – imaging, HUVEC, immunofluorescence, MLSMR starter and 10KST1 sets, primary screen (AID 487;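 active = visually confirmed hit in the image check and inhibition above 20%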;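 for inhibition: signal is fraction of cell area covered by stained E-selectin grains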;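 for nuclei count: 100% = median nuclei count of all wells on the same plate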); details: HUVEC TNFalpha-induced E-selectin immunofluorescence imaging, at 2 µM; inhibition: stronger effect = higher value; nuclei count: measured here: cell number, toxicity
[4] = target: Voltage-gated potassium channel subunit beta-2 (Rattus norvegicus) (UniProt P62483); assay: inhibitors of rat Kvbeta2 reductase activity – biochemical, NADPH fluorescence, primary screen (AID 622;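 active = fluorescence slope higher than the sample average by over 3 SD, cut at about -0.22 in these data, passing the limit was not always enough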;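 note: slope of raw intensity against log time taken from 70 to 1610 s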); details: recombinant KvBeta, 4-cyanobenzaldehyde reduction, at 10 µM, stronger effect = higher value
[5] = target: Voltage-gated potassium channel subunit beta-2 (Rattus norvegicus) (UniProt P62483); assay: enhancers of rat Kvbeta2 NADPH turnover – biochemical, NADPH fluorescence, primary screen (AID 623;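 active = NADPH fluorescence slope more negative than the mean of all samples by about 3 SD, 99.7% confidence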;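 note: fluorescence intensity change per second fitted from 20 to 320 s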); details: Recombinant KvBeta, NADPH fluorescence decrease slope, 10 min; at 10 µM; stronger effect = lower value
[6] = target: Muscarinic acetylcholine receptor M4 (Homo sapiens) (UniProt P08173); assay: M4-linked GIRK flux change, two-sided – cell-based, HEK293 M4/GIRK, thallium flux, BTC-AM, M4 allosteric agonist project, primary screen (AID 625;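 active = fluorescence slope after compound addition differing from the mean of all tested samples at 99.7% confidence, mostly higher but some lower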;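 note: thallium influx through GIRK channels coupled to M4 in HEK293 cells with BTC-AM dye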); details: at 10 µM, actives lie on both sides
In short: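 System: HEK293 cells with M4 receptor and GIRK channels | Incubation: Cells overnight at 37 °C, BTC-AM loading 1 h, reads 2 min total | Technique: Kinetic BTC-AM fluorescence sampled at 1 Hz, 10 s pre-addition baseline | Measure: Post-addition slope, 15–24 s, of baseline-normalized fluorescence | Control set: Carbachol positive, DMSO negative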

[7] = blockers of RIG-like receptor reporter activation – cell-based, Sendai virus stimulus, luciferase, 10K MLSCN set, TLR/RLR signaling modifier project, primary screen (AID 602276;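 active = inhibition at or above 50% at 10 µM; inactive = inhibition below 50%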;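 note: firefly luciferase from ISG56 promoter only with Renilla not read in this screen; 0% = Sendai virus plus DMSO and 100% = medium plus DMSO without virus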); details: HEK293 RL24 IRF3 luciferase reporter, at 10 µM, stronger effect = higher value
[8] = TLR3 IRF3 reporter activation blockers – cell-based, poly I:C stimulus, luciferase, 10K MLSCN set, primary screen (AID 602277); details: HEK293-TLR3 RL24 IRF3 luciferase reporter, at 10 µM, stronger effect = higher value

Chain of Voltage-gated potassium channel subunit beta-2 (Rattus norvegicus) (P62483 whole entry, looked up): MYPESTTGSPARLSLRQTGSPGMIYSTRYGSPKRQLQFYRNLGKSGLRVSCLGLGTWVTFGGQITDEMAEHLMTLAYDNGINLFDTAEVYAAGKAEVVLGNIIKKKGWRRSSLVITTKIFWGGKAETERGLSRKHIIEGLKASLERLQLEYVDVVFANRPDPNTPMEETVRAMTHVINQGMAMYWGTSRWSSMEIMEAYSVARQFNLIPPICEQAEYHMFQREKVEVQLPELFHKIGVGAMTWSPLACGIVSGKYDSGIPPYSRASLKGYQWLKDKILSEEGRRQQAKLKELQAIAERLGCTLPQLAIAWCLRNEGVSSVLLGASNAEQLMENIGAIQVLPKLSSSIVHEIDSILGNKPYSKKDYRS
Chain of Muscarinic acetylcholine receptor M4 (Homo sapiens) (P08173 whole entry, looked up): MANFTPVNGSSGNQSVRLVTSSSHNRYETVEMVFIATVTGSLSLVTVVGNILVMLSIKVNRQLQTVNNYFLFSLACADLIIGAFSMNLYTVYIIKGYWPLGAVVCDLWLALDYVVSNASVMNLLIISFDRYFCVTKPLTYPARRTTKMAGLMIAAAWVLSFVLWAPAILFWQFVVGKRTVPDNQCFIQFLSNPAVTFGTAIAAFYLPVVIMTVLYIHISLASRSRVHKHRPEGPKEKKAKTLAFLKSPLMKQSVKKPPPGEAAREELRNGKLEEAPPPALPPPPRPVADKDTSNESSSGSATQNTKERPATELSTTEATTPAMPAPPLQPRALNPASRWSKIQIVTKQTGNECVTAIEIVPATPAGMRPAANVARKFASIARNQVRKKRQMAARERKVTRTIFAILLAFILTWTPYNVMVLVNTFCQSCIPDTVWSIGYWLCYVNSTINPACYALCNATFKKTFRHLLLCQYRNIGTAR

| SMILES | cell count [1] | inhibition [1] | inhibition of aggregation [2] | nuclei count [2] | inhibition [3] | nuclei count [3] | fluorescence slope [4] | NADPH fluorescence slope [5] | fluorescence slope [6] | inhibition [7] | inhibition [8] |
| --- | --- | --- | --- | --- | --- | --- | --- | --- | --- | --- | --- |
| Cc1cc(C)c(C)c(S(=O)(=O)Nc2ccc(O)cc2)c1C | 187 | -8.6% (inactive) | 37.3% (active) | 87.5% | -7.7% (inactive) | 74.8% | -0.539 (inactive) | -1.7e-05 (inactive) | 0.00478 (inactive) | 10.8% (inactive) | 18.5% (inactive) |
| Cc1ccc(S(=O)(=O)N2CCCC2C(=O)n2nc(C)cc2C)cc1 (centres undefined) | 432 | -12.3% (inactive) | 15.8% (inactive) | 86.2% | 46.7% (inactive) | 93.5% | -0.341 (inactive) | -4.4e-05 (inactive) | 0.00537 (inactive) | 12.5% (inactive) | 19.1% (inactive) |
| CC1CCN(C(=O)c2cc(-c3ccc(Cl)c(Cl)c3)on2)CC1 | 435 | 0.9% (inactive) | 4.2% (inactive) | 94% | 6.5% (inactive) | 91.7% | -0.449 (inactive) | -3.4e-05 (inactive) | 0.00453 (inactive) | -41% (inactive) | -89% (inactive) |
| CCCC1CC(C)(C(=O)Cn2[nH]c(=O)ccc2=O)OC1=O (centres undefined) | 580 | -22.2% (inactive) | -42.5% (inactive) | 120% | -76% (inactive) | 104% | -0.515 (inactive) | 0.000145 (inactive) | 0.00625 (inactive) | 22.7% (inactive) | 25.6% (inactive) |
| O=C(CCCN1C(=O)c2ccccc2C1=O)Oc1ccc(F)cc1 | 735 | -11.6% (inactive) | -0.5% (inactive) | 106% | 17.3% (inactive) | 96.8% | -0.512 (inactive) | 1.4e-05 (inactive) | 0.00485 (inactive) | 12.5% (inactive) | 18.6% (inactive) |
| CC(=O)c1c(C)[nH]c(C(=O)Nc2ccc3c(c2)OCCO3)c1C | 402 | -3.5% (inactive) | -4.8% (inactive) | 115% | -18.4% (inactive) | 114% | -0.596 (inactive) | 6.7e-06 (inactive) | 0.00406 (inactive) | -15.9% (inactive) | -58% (inactive) |
| O=S(=O)(NCC1CCCO1)c1cccc(C(F)(F)F)c1 (centres undefined) | 611 | -4.8% (inactive) | -6.4% (inactive) | 100% | -51.8% (inactive) | 159% | -0.568 (inactive) | 4.6e-05 (inactive) | 0.00471 (inactive) | 1.55% (inactive) | 12.2% (inactive) |
| O=C(CN1C(=O)COc2ccccc21)NCCN1CCc2ccccc2C1 | 681 | 7.3% (inactive) | 30.2% (inactive) | 95% | -2.1% (inactive) | 92.7% | -0.573 (inactive) | -5.4e-05 (inactive) | 0.00634 (inactive) | 12.1% (inactive) | 26.1% (inactive) |
| Cc1ccccc1-c1nc(CN2CCC(C(=O)NCCCN3CCCC3)CC2)c(C)o1 | 223 | 0% (inactive) | -91.5% (inactive) | 101% | 25.4% (inactive) | 94.2% | -0.553 (inactive) | 7.2e-05 (inactive) | 0.00435 (inactive) | -136% (inactive) | 56.5% (active) |
| COc1ccc(OCc2cccc(C(=O)O)c2)cc1 | 623 | -1.6% (inactive) | -9.3% (inactive) | 55.9% | 20.3% (inactive) | 111% | -0.511 (inactive) | 5e-05 (inactive) | 0.00513 (inactive) | 46.4% (inactive) | 42.2% (inactive) |
| CS(=O)(=O)N(CC(=O)O)c1cccc(Cl)c1 | 358 | 9.8% (inactive) | -14.9% (inactive) | 106% | -49% (inactive) | 121% | -0.544 (inactive) | -0.00014 (inactive) | 0.00338 (inactive) | -12.6% (inactive) | -6.52% (inactive) |
| COc1ccc(C2c3c(-c4ccccc4O)n[nH]c3C(=O)N2CCc2ccc(OC)c(OC)c2)cc1 (centres undefined) | 644 | -22.4% (inactive) | 17.2% (inactive) | 68.1% | -37.6% (inactive) | 114% | -0.616 (inactive) | 5.9e-06 (inactive) | 0.00748 (inactive) | 17.4% (inactive) | 21.5% (inactive) |
| CC(=O)N1CCc2cc(S(=O)(=O)NCCC3=CCCCC3)ccc21 | 399 | 3.5% (inactive) | -11.2% (inactive) | 123% | -71.2% (inactive) | 141% | -0.425 (inactive) | 3.5e-05 (inactive) | 0.00546 (inactive) | 12.2% (inactive) | -2.52% (inactive) |
| CCCCN(CC)S(=O)(=O)c1ccc2c(c1)CCCN2C(C)=O | 490 | 2.9% (inactive) | 17.1% (inactive) | 111% | -88.5% (inactive) | 103% | -0.545 (inactive) | -2.8e-05 (inactive) | 0.0053 (inactive) | 0.955% (inactive) | 6.93% (inactive) |
| O=C(Nc1cccc(NC(=O)c2cccnc2)c1)c1cccnc1 | 515 | -3.3% (inactive) | -15.9% (inactive) | 96.4% | 2.1% (inactive) | 103% | -0.271 (inactive) | -1.6e-05 (inactive) | 0.0055 (inactive) | 15.2% (inactive) | 11% (inactive) |
| CCOC(=O)c1ccc(NC(=O)CC2SC(=NC)N(C)C2=O)cc1 (centres undefined) | 401 | 14.6% (inactive) | -8.2% (inactive) | 103% | -14.5% (inactive) | 110% | -0.48 (inactive) | -5.8e-05 (inactive) | 0.00547 (inactive) | 13.7% (inactive) | 17.7% (inactive) |
| Cc1nc(NC2=NCN(CCc3ccccc3)CN2)nc2c(C)cccc12 | 428 | 46.4% (active) | -2.2% (inactive) | 79.5% | -18.7% (inactive) | 104% | -0.457 (inactive) | -1.3e-05 (inactive) | 0.0048 (inactive) | 27.7% (inactive) | 28.3% (inactive) |
| CN(C)C(CNc1nnnn1-c1ccccc1)c1ccco1 (centres undefined) | 632 | -7.3% (inactive) | -11.4% (inactive) | 96% | -23.9% (inactive) | 116% | -0.584 (inactive) | 4.2e-06 (inactive) | 0.00677 (inactive) | 8.59% (inactive) | 19.2% (inactive) |
| CC(=O)Nc1ccc(S(=O)(=O)N2CCSC2c2ccccc2)cc1 (centres undefined) | 241 | -12.1% (inactive) | -8.7% (inactive) | 106% | -34.7% (inactive) | 76.2% | -0.552 (inactive) | -3.6e-05 (inactive) | 0.00574 (inactive) | 18.3% (inactive) | 22% (inactive) |

Reference: PubChem BioAssay
